# ChEMBL document CHEMBL5724801, “EUbOPEN Chemogenomics Library - Multiplex” (2024)
# Several values for one entry are separate records, joined by “and”; a condition that tells them apart may be missing. Equal entries are not always repeated.
# Test system: Fibroblast
# Experiment: Multiplex assay against human fibroblast
# Type: toxicity, cell-based
# How it was run: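 Tubulin, mitochondrial-mass and membrane-permeability phenotypes are per cents of healthy-nucleus cells. Cells were gated by CellPathfinder machine learning into Hoechst high-intensity objects or normal cells, normal cells into healthy, pyknosed or fragmented nuclei, and pyknosed cells into mitotic or apoptotic. Before that, live cells stained at seeding with Hoechst33342, BioTracker Green Microtubule Cytoskeleton Dye, MitoTracker Red and Annexin V Alexa Fluor 680 were imaged on a CQ1 microscope at 37°C and 5% CO2 after compound addition.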
# [1] = 12 h, 1 µM, compound concentration 1 uM
# [2] = 12 h, 10 µM, compound concentration 10 uM
# [3] = 24 h, 1 µM, compound concentration 1 uM
# [4] = 24 h, 10 µM, compound concentration 10 uM
# [5] = 48 h, 1 µM, compound concentration 1 uM
# [6] = 48 h, 10 µM, compound concentration 10 uM
structure (smiles),measurement,setting,value
COc1cc(OC2CCN(C(C)=O)CC2)ccc1C(=O)N1CCC(N2C(=O)OCc3ccccc32)CC1,Population Apoptotic (%),[1],41% and 40%
same,Population Fragmented Nuclei (%),[1],12% and 29%
same,Population Healthy Nuclei (%),[1],64% and 52%
same,Population Hoechst High Intensity Objects (%),[1],5% and 3%
same,Population Membrane Permeable-Phenotype (%),[1],2% and 0%
same,Population Mitochondria Different-Phenotype (%),[1],5% and 3%
same,Population Mitotic Cells (%),[1],58% and 59%
same,Population Normal (%),[1],94% and 96%
same,Population Pyknosed Nuclei (%),[1],22% and 17%
same,Population Tubulin-Different-Phenotype (%),[1],32% and 34%
same,Total Cell Count,[1],157 and 159
same,Population Apoptotic (%),[2],52% and 37%
same,Population Healthy Nuclei (%),[2],73% and 40%
same,Population Hoechst High Intensity Objects (%),[2],3% and 6%
same,Population Membrane Permeable-Phenotype (%),[2],0% and 2%
same,Population Mitochondria Different-Phenotype (%),[2],6% and 10%
same,Population Mitotic Cells (%),[2],48% and 62%
same,Population Normal (%),[2],96% and 93%
same,Population Pyknosed Nuclei (%),[2],16% and 28%
same,Population Tubulin-Different-Phenotype (%),[2],54% and 56%
same,Total Cell Count,[2],161 and 134
same,Population Apoptotic (%),[3],63% and 48%
same,Population Fragmented Nuclei (%),[3],19% and 28%
same,Population Healthy Nuclei (%),[3],63% and 51%
same,Population Hoechst High Intensity Objects (%),[3],1%
same,Population Membrane Permeable-Phenotype (%),[3],0% and 5%
same,Population Mitochondria Different-Phenotype (%),[3],4% and 3%
same,Population Mitotic Cells (%),[3],36% and 51%
same,Population Normal (%),[3],98%
same,Population Pyknosed Nuclei (%),[3],17% and 19%
same,Population Tubulin-Different-Phenotype (%),[3],32% and 31%
same,Total Cell Count,[3],170 and 155
same,Population Apoptotic (%),[4],36% and 43%
same,Population Fragmented Nuclei (%),[4],13% and 34%
same,Population Healthy Nuclei (%),[4],74% and 48%
same,Population Hoechst High Intensity Objects (%),[4],7%
same,Population Membrane Permeable-Phenotype (%),[4],1% and 3%
same,Population Mitochondria Different-Phenotype (%),[4],7% and 10%
same,Population Mitotic Cells (%),[4],63% and 56%
same,Population Normal (%),[4],92%
same,Population Pyknosed Nuclei (%),[4],11% and 17%
same,Population Tubulin-Different-Phenotype (%),[4],39% and 70%
same,Total Cell Count,[4],172 and 145
same,Population Apoptotic (%),[5],40% and 58%
same,Population Fragmented Nuclei (%),[5],14% and 32%
same,Population Healthy Nuclei (%),[5],70% and 52%
same,Population Hoechst High Intensity Objects (%),[5],7% and 3%
same,Population Membrane Permeable-Phenotype (%),[5],0% and 4%
same,Population Mitochondria Different-Phenotype (%),[5],5% and 4%
same,Population Mitotic Cells (%),[5],59% and 41%
same,Population Normal (%),[5],92% and 96%
same,Population Pyknosed Nuclei (%),[5],14% and 15%
same,Population Tubulin-Different-Phenotype (%),[5],35% and 43%
same,Total Cell Count,[5],160 and 163
same,Population Apoptotic (%),[6],57% and 56%
same,Population Healthy Nuclei (%),[6],79% and 51%
same,Population Hoechst High Intensity Objects (%),[6],5% and 3%
same,Population Membrane Permeable-Phenotype (%),[6],0% and 3%
same,Population Mitochondria Different-Phenotype (%),[6],13% and 10%
same,Population Mitotic Cells (%),[6],42% and 43%
same,Population Normal (%),[6],94% and 96%
same,Population Pyknosed Nuclei (%),[6],9% and 12%
same,Population Tubulin-Different-Phenotype (%),[6],51% and 69%
same,Total Cell Count,[6],155 and 134
C[C@H](NC(=O)CNC(=O)c1cccc(Cl)c1)c1ccccc1,Population Apoptotic (%),[1],50% and 44%
same,Population Fragmented Nuclei (%),[1],18% and 28%
same,Population Healthy Nuclei (%),[1],71% and 53%
same,Population Hoechst High Intensity Objects (%),[1],0% and 3%
same,Population Membrane Permeable-Phenotype (%),[1],0% and 6%
same,Population Mitochondria Different-Phenotype (%),[1],4% and 2%
same,Population Mitotic Cells (%),[1],50% and 56%
same,Population Normal (%),[1],100% and 96%
same,Population Pyknosed Nuclei (%),[1],10% and 18%
same,Population Tubulin-Different-Phenotype (%),[1],17% and 41%
same,Total Cell Count,[1],94 and 140
same,Population Apoptotic (%),[2],48% and 43%
same,Population Fragmented Nuclei (%),[2],15% and 31%
same,Population Healthy Nuclei (%),[2],58% and 43%
same,Population Hoechst High Intensity Objects (%),[2],2% and 1%
same,Population Membrane Permeable-Phenotype (%),[2],0% and 13%
same,Population Mitochondria Different-Phenotype (%),[2],8% and 3%
same,Population Mitotic Cells (%),[2],51% and 56%
same,Population Normal (%),[2],97% and 98%
same,Population Pyknosed Nuclei (%),[2],26% and 24%
same,Population Tubulin-Different-Phenotype (%),[2],35% and 54%
same,Total Cell Count,[2],106 and 124
same,Population Apoptotic (%),[3],43% and 33%
same,Population Fragmented Nuclei (%),[3],17% and 30%
same,Population Healthy Nuclei (%),[3],65% and 50%
same,Population Hoechst High Intensity Objects (%),[3],1% and 3%
same,Population Membrane Permeable-Phenotype (%),[3],1% and 8%
same,Population Mitochondria Different-Phenotype (%),[3],3% and 4%
same,Population Mitotic Cells (%),[3],56% and 66%
same,Population Normal (%),[3],98% and 96%
same,Population Pyknosed Nuclei (%),[3],17% and 19%
same,Population Tubulin-Different-Phenotype (%),[3],25% and 42%
same,Total Cell Count,[3],93 and 145
same,Population Apoptotic (%),[4],52% and 56%
same,Population Fragmented Nuclei (%),[4],14% and 33%
same,Population Healthy Nuclei (%),[4],61% and 45%
same,Population Hoechst High Intensity Objects (%),[4],2% and 5%
same,Population Membrane Permeable-Phenotype (%),[4],1% and 5%
same,Population Mitochondria Different-Phenotype (%),[4],3% and 7%
same,Population Mitotic Cells (%),[4],48% and 43%
same,Population Normal (%),[4],97% and 94%
same,Population Pyknosed Nuclei (%),[4],24% and 20%
same,Population Tubulin-Different-Phenotype (%),[4],45% and 64%
same,Total Cell Count,[4],107 and 118
same,Population Apoptotic (%),[5],33% and 40%
same,Population Fragmented Nuclei (%),[5],20% and 29%
same,Population Healthy Nuclei (%),[5],67% and 52%
same,Population Hoechst High Intensity Objects (%),[5],1% and 3%
same,Population Membrane Permeable-Phenotype (%),[5],0% and 4%
same,Population Mitochondria Different-Phenotype (%),[5],0% and 2%
same,Population Mitotic Cells (%),[5],66% and 60%
same,Population Normal (%),[5],98% and 96%
same,Population Pyknosed Nuclei (%),[5],12% and 17%
same,Population Tubulin-Different-Phenotype (%),[5],26% and 44%
same,Total Cell Count,[5],95 and 147
same,Population Apoptotic (%),[6],68% and 69%
same,Population Fragmented Nuclei (%),[6],15% and 38%
same,Population Healthy Nuclei (%),[6],56% and 50%
same,Population Hoechst High Intensity Objects (%),[6],7% and 4%
same,Population Membrane Permeable-Phenotype (%),[6],1% and 6%
same,Population Mitochondria Different-Phenotype (%),[6],15% and 5%
same,Population Mitotic Cells (%),[6],31% and 30%
same,Population Normal (%),[6],92% and 95%
same,Population Pyknosed Nuclei (%),[6],27% and 11%
same,Population Tubulin-Different-Phenotype (%),[6],50% and 67%
same,Total Cell Count,[6],112 and 121
